According to ChEMBL document CHEMBL1152213, “Design, synthesis and antiviral efficacy of a series of potent chloropyridyl ester-derived SARS-CoV 3CLpro inhibitors” (Bioorg Med Chem Lett, 2008):
Calls of active or inactive are those of the source. No cut-off for these calls is given here.

Assays:
[1] = test system: SARS-CoV; experiment: Antiviral activity against SARS-CoV Urbani in african green monkey Vero E6 cells assessed as cell viability after 48 hrs; format: functional, organism-based; conditions: Severe acute respiratory syndrome-related coronavirus
[2] = target: Replicase polyprotein 1a (Severe acute respiratory syndrome-related coronavirus) (UniProt P0C6U8); experiment: Inhibition of SARS 3Clpro measured by rate of reaction
In short: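 Full-length authentic enzyme at 100 nM in 50 mM HEPES pH 7.5 with 1 mM DTT and 0.01 mg/mL BSA. IC50 taken from reaction rates across increasing inhibitor concentrations.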

Row | Structure (SMILES) | IC50 [1] | Activity [2]
1 | O=C(Oc1cncc(Cl)c1)c1cccc2cc[nH]c12 | 80 nM | –
2 | Cc1ccc(S(=O)(=O)n2ccc3cc(C(=O)Oc4cncc(Cl)c4)ccc32)cc1 | 370 nM | –
3 | CC(=O)N1Cc2ccccc2C[C@H]1C(=O)Oc1cncc(Cl)c1 | 140 nM | –
4 | CC(=O)n1ccc2cc(C(=O)Oc3cncc(Cl)c3)ccc21 | 400 nM | inactive
5 | CC(C)(C)OC(=O)N[C@@H]1C(=O)N2[C@@H]1SC(C)(C)[C@@H]2C(=O)Oc1cncc(Cl)c1 | > 100000 nM | –
6 | O=C(Oc1cncc(Cl)c1)c1ccc2cc[nH]c2c1 | 230 nM | –
7 | CC(=O)n1ccc2c(C(=O)Oc3cncc(Cl)c3)cccc21 | 1080 nM | inactive
8 | O=C(Oc1cncc(Cl)c1)c1ccc2[nH]ccc2c1 | 310 nM | –
9 | O=C(Oc1cncc(Cl)c1)c1ccc2c(ccn2S(=O)(=O)c2cccc([N+](=O)[O-])c2)c1 | 89 nM | –
10 | O=C(On1nnc2ccccc21)c1ccc2[nH]ccc2c1 | 200 nM | –
